Blank lines part the entries; values can stand above or below the compound they belong to.
Legend:
[1] = test system: Plasmodium falciparum; assay: Antimalarial activity against Plasmodium falciparum 3D7A infected in human RBC after 48 hrs by [3H]-hypoxanthine incorporation assay; type: functional
[2] = target: serum albumin (Homo sapiens, UniProt P02768); assay: Binding affinity to human serum albumin by HPLC method; type: ADME; settings: read-out: PB (converted)
[3] = Cmax in CD1 mouse at 4.42 mg/kg administered via oral gavage by LC-MS/MS method; type: ADME, organism-based; set-up: dose 4.42 mg/kg, route oral; settings: in vivo
In short: (§1)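 Specific pathogen-free female CD1 (Hsd:ICR) mice, 8 to 10 weeks old. Each compound was given as an intravenous dose and an oral dose at the levels listed. Parameters reported: Vd, clearance, t1/2, Cmax, Tmax, AUC0-t, AUC∞ and %F.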

[4] = Tmax in CD1 mouse at 4.42 mg/kg administered via oral gavage by LC-MS/MS method; type: ADME, organism-based; settings: in vivo
In short: (§2)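 Specific pathogen-free female CD1 (Hsd:ICR) mice, 8–10 weeks old, housed in the institutional animal facility. Each compound was given intravenously at a low dose and orally at a higher dose. Vd, clearance, t1/2, Cmax, Tmax, AUC0-t, AUC∞ and %F were derived from plasma exposure after each route.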

[5] = AUC (0 to t) in CD1 mouse at 4.42 mg/kg administered via oral gavage by LC-MS/MS method; type: ADME, organism-based; settings: in vivo; in short: as §1
[6] = AUC (infinity) in CD1 mouse at 4.42 mg/kg administered via oral gavage by LC-MS/MS method; type: ADME, organism-based; set-up: dose 4.42 mg/kg, time infinity, route oral; settings: in vivo; in short: as §1
[7] = Oral bioavailability in CD1 mouse at 4.42 mg/kg administered via gavage by LC-MS/MS method; type: ADME, organism-based; settings: in vivo; in short: as §2
[8] = test system: Plasmodium yoelii; assay: Schizontocidal activity against Plasmodium yoelii infected in CD1 mouse administered via oral gavage as qd for 4 days starting 1 hr post infection by YOYO-1 dye-based flow cytometric method; type: functional
In short: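 Blood schizontocidal activity was tested in a modified 4-day suppressive test in mice infected with P. yoelii. Four oral doses were given by gavage over four days.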

[9] = Volume of distribution in CD1 mouse at 0.192 mg/kg, iv as bolus dose by LC-MS/MS method; type: ADME, organism-based; settings: in vivo; in short: as §2
[10] = Clearance in CD1 mouse at 0.192 mg/kg, iv as bolus dose by LC-MS/MS method; type: ADME, organism-based; settings: in vivo; in short: as §1
[11] = Half life in CD1 mouse at 0.192 mg/kg, iv as bolus dose by LC-MS/MS method; type: ADME, organism-based; settings: in vivo; in short: as §1
[12] = Cmax in CD1 mouse at 10.36 mg/kg administered via oral gavage by LC-MS/MS method; type: ADME, organism-based; set-up: dose 10.36 mg/kg, route oral; settings: in vivo; in short: as §1
[13] = Tmax in CD1 mouse at 10.36 mg/kg administered via oral gavage by LC-MS/MS method; type: ADME, organism-based; settings: in vivo; in short: as §2
[14] = AUC (0 to t) in CD1 mouse at 10.36 mg/kg administered via oral gavage by LC-MS/MS method; type: ADME, organism-based; settings: in vivo; in short: as §1
[15] = AUC (infinity) in CD1 mouse at 10.36 mg/kg administered via oral gavage by LC-MS/MS method; type: ADME, organism-based; set-up: dose 10.36 mg/kg, route oral, time infinity; settings: in vivo; in short: as §1
[16] = Oral bioavailability in CD1 mouse at 10.36 mg/kg administered via gavage by LC-MS/MS method; type: ADME, organism-based; settings: in vivo; in short: as §1
[17] = Volume of distribution in CD1 mouse at 0.211 mg/kg, iv as bolus dose by LC-MS/MS method; type: ADME, organism-based; settings: in vivo; in short: as §2
[18] = Clearance in CD1 mouse at 0.211 mg/kg, iv as bolus dose by LC-MS/MS method; type: ADME, organism-based; settings: in vivo; in short: as §1
[19] = Half life in CD1 mouse at 0.211 mg/kg, iv as bolus dose by LC-MS/MS method; type: ADME, organism-based; settings: in vivo; in short: as §1
[20] = Cmax in CD1 mouse at 8.366 mg/kg administered via oral gavage by LC-MS/MS method; type: ADME, organism-based; set-up: dose 8.366 mg/kg, route oral; settings: in vivo; in short: as §1
[21] = Tmax in CD1 mouse at 8.366 mg/kg administered via oral gavage by LC-MS/MS method; type: ADME, organism-based; settings: in vivo; in short: as §2
[22] = AUC (0 to t) in CD1 mouse at 8.366 mg/kg administered via oral gavage by LC-MS/MS method; type: ADME, organism-based; settings: in vivo; in short: as §1
[23] = AUC (infinity) in CD1 mouse at 8.366 mg/kg administered via oral gavage by LC-MS/MS method; type: ADME, organism-based; set-up: dose 8.366 mg/kg, route oral, time infinity; settings: in vivo; in short: as §1
[24] = Oral bioavailability in CD1 mouse at 8.366 mg/kg administered via gavage by LC-MS/MS method; type: ADME, organism-based; settings: in vivo; in short: as §2
[25] = Volume of distribution in CD1 mouse at 0.17 mg/kg, iv as bolus dose by LC-MS/MS method; type: ADME, organism-based; settings: in vivo; in short: as §2
[26] = Clearance in CD1 mouse at 0.17 mg/kg, iv as bolus dose by LC-MS/MS method; type: ADME, organism-based; settings: in vivo; in short: as §1
[27] = Half life in CD1 mouse at 0.17 mg/kg, iv as bolus dose by LC-MS/MS method; type: ADME, organism-based; settings: in vivo; in short: as §1
[28] = Cmax in CD1 mouse at 10.757 mg/kg administered via oral gavage by LC-MS/MS method; type: ADME, organism-based; set-up: dose 10.757 mg/kg, route oral; settings: in vivo, 10.76 mg/kg; in short: as §1
[29] = Tmax in CD1 mouse at 10.757 mg/kg administered via oral gavage by LC-MS/MS method; type: ADME, organism-based; settings: in vivo; in short: as §2
[30] = AUC (0 to t) in CD1 mouse at 10.757 mg/kg administered via oral gavage by LC-MS/MS method; type: ADME, organism-based; settings: in vivo; in short: as §1
[31] = AUC (infinity) in CD1 mouse at 10.757 mg/kg administered via oral gavage by LC-MS/MS method; type: ADME, organism-based; set-up: dose 10.757 mg/kg, route oral, time infinity; settings: in vivo, 10.76 mg/kg; in short: as §1
[32] = Oral bioavailability in CD1 mouse at 10.757 mg/kg administered via gavage by LC-MS/MS method; type: ADME, organism-based; settings: in vivo; in short: as §1

serum albumin, sequence (P02768 whole entry): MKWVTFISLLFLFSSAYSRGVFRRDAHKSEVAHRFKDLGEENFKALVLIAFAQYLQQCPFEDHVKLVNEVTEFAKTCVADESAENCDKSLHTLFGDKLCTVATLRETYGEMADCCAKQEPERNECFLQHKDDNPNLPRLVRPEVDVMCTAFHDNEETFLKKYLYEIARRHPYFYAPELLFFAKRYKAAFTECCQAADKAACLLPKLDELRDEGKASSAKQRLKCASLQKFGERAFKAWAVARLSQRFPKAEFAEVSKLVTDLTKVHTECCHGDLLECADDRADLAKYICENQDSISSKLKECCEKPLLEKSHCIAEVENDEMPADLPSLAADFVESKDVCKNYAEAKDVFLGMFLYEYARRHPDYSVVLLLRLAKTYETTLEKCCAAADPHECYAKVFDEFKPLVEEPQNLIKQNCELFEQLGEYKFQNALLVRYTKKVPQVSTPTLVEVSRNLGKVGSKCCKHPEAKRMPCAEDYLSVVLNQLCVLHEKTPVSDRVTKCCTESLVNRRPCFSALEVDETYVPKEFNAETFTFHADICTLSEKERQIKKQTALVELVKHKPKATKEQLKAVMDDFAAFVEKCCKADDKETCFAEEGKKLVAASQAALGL

Compound: Cc1[nH]c(C)c(-c2ccc(-c3ccc(C(F)(F)F)cc3)nc2)c(=O)c1Cl
IC50 [1]: 16 nM
fraction unbound [2]: 0.05
Cmax [3]: 3310 ng/mL
Tmax [4]: 10 h
AUC(0-t) [5]: 101 µg·h/mL
AUC(0-inf) [6]: 106 µg·h/mL
bioavailability [7]: 100%
ED50 [8]: 0.25 mg/kg

Compound: Cc1[nH]c(C)c(-c2ccc(-c3ccc(OC(F)(F)F)cc3)nc2)c(=O)c1Br
IC50 [1]: 20 nM
fraction unbound [2]: 0.04
Vd [9]: 0.91 L/kg
clearance [10]: 0.72 mL/min/kg
half-life [11]: 14.6 h
Cmax [12]: 4100 ng/mL
Tmax [13]: 10 h
AUC(0-t) [14]: 109 µg·h/mL
AUC(0-inf) [15]: 118 µg·h/mL
bioavailability [16]: 49.1%

Compound: Cc1[nH]c(C)c(-c2ccc(OCc3cc(C(F)(F)F)cc(C(F)(F)F)c3)nc2)c(=O)c1Cl
IC50 [1]: 29 nM

Compound: Cc1[nH]c(C)c(-c2ccc(-c3ccc(C(F)(F)F)cc3Cl)nc2)c(=O)c1Cl
IC50 [1]: 2 nM
fraction unbound [2]: 0.05
Vd [17]: 1.24 L/kg
clearance [18]: 1.11 mL/min/kg
half-life [19]: 12.8 h
Cmax [20]: 1690 ng/mL
Tmax [21]: 10 h
AUC(0-t) [22]: 37.4 µg·h/mL
AUC(0-inf) [23]: 37.5 µg·h/mL
bioavailability [24]: 30%
ED50 [8]: 0.33 mg/kg

Compound: Cc1[nH]c(C)c(-c2ccc(OCc3ccc(F)cc3)nc2)c(=O)c1Cl
IC50 [1]: 33 nM

Compound: Cc1[nH]c(C)c(-c2ccc(-c3ccc(Cl)cc3)nc2)c(=O)c1Br
IC50 [1]: 110 nM

Compound: Cc1[nH]c(C)c(-c2ccc(-c3cccc(Cl)c3)nc2)c(=O)c1Cl
IC50 [1]: 116 nM

Compound: Cc1[nH]c(C)c(-c2ccc(-c3ccc(F)cc3)nc2)c(=O)c1Br
IC50 [1]: 129 nM

Compound: Cc1[nH]c(C)c(-c2ccc(C#Cc3ccc(F)cc3F)nc2)c(=O)c1Cl
IC50 [1]: 472 nM

Compound: Cc1[nH]c(CO)c(-c2ccc(-c3ccc(C(F)(F)F)cc3F)nc2)c(=O)c1Cl
IC50 [1]: 5 nM
fraction unbound [2]: 0.06
ED50 [8]: 0.2 mg/kg

Compound: Cc1[nH]c(C)c(-c2ccc(-c3ccc(OC(F)(F)F)cc3)nc2)c(=O)c1Cl
IC50 [1]: 20 nM
fraction unbound [2]: 0.04
Vd [25]: 0.85 L/kg
clearance [26]: 0.53 mL/min/kg
half-life [27]: 18.7 h
Cmax [28]: 2290 ng/mL
Tmax [29]: 10 h
AUC(0-t) [30]: 167 µg·h/mL
AUC(0-inf) [31]: 187 µg·h/mL
bioavailability [32]: 54.9%
ED50 [8]: 0.15 mg/kg

The remaining lines, values ahead:

IC50 [1]: 82 nM
Compound: Cc1[nH]c(C)c(-c2ccc(-c3ccc(F)cc3)nc2)c(=O)c1Cl

IC50 [1]: 5 nM
Compound: Cc1[nH]c(C)c(-c2ccc(OCc3ccc(C(F)(F)F)cc3)nc2)c(=O)c1Cl

IC50 [1]: 26 nM
Compound: Cc1[nH]c(C)c(-c2ccc(-c3ccccc3Cl)nc2)c(=O)c1Cl

IC50 [1]: 19 nM
fraction unbound [2]: 0.03
Compound: Cc1[nH]c(C)c(-c2ccc(OCc3ccc(OC(F)(F)F)cc3)nc2)c(=O)c1Br

IC50 [1]: 5 nM
Compound: Cc1[nH]c(C)c(-c2ccc(OCc3cccc(C(F)(F)F)c3)nc2)c(=O)c1Cl

IC50 [1]: 10 nM
Compound: Cc1[nH]c(C)c(-c2ccc(OCc3ccc(F)cc3)nc2)c(=O)c1Br

IC50 [1]: 5 nM
Compound: Cc1[nH]c(C)c(-c2ccc(CCc3ccc(C(F)(F)F)cc3)nc2)c(=O)c1Cl

IC50 [1]: 7 nM
Compound: Cc1[nH]c(C)c(-c2ccc(CCc3cccc(C(F)(F)F)c3)nc2)c(=O)c1Cl

IC50 [1]: 2 nM
Compound: Cc1[nH]c(C)c(-c2ccc(OCc3ccc(C(F)(F)F)cc3)nc2)c(=O)c1Br

IC50 [1]: 11 nM
Compound: Cc1[nH]c(C)c(-c2ccc(OCc3ccccc3C(F)(F)F)nc2)c(=O)c1Br

Reference: ChEMBL document CHEMBL4043297, “Synthesis and Structure-Activity Relationships of the Novel Antimalarials 5-Pyridinyl-4(1 H)-Pyridones” (J Med Chem, 2018)
